Activity calls are given as the source filed them. The rule behind the calls is not given here.
System: Human immunodeficiency virus 1
Assay: Antiviral activity against HIV1 infected in MT4 cells assessed as virus-induced cytopathogenicity after 4 days
Format: functional, organism-based
Conditions: not given

Structure (SMILES)	Activity
O=[N+]([O-])c1ccc(/N=N\C2=C3CCCCN3CCC2)cc1	inactive
CN1C=C(/N=N/c2cccc3ccccc23)CCC1	inactive
Clc1ccc(/N=N\C2=C3CCCN3CCC2)cc1	inactive
C(=C\N1CCOCC1)/N=N/c1ccccc1	inactive
CN1CCC/C1=C\N=N\c1c(F)c(F)c(F)c(F)c1F	inactive
CN1C=C(/N=N/c2ccc([N+](=O)[O-])cc2)CCC1	inactive
CN1C=C(/N=N/c2ccccc2)CCC1	inactive
FC(F)(F)c1cc(/N=N/C2=CN(Cc3ccccc3)CCC2)ccc1Cl	inactive

System: Coxsackievirus B2
Assay: Antiviral activity against CVB2 infected in Vero76 cells assessed as reduction in virus plaque formation after 4 days by MTT assay
Format: functional, organism-based
Conditions: Enterovirus B, Vero 76, 96 h

Structure (SMILES)	EC50 [µM]
O=[N+]([O-])c1ccc(/N=N\C2=C3CCCCN3CCC2)cc1	26
CN1C=C(/N=N/c2cccc3ccccc23)CCC1	76
Clc1ccc(/N=N\C2=C3CCCN3CCC2)cc1	10
C(=C\N1CCOCC1)/N=N/c1ccccc1	7
CN1CCC/C1=C\N=N\c1c(F)c(F)c(F)c(F)c1F	> 100
CN1C=C(/N=N/c2ccc([N+](=O)[O-])cc2)CCC1	> 100
CN1C=C(/N=N/c2ccccc2)CCC1	> 100
FC(F)(F)c1cc(/N=N/C2=CN(Cc3ccccc3)CCC2)ccc1Cl	4

System: not listed separately
Assay: Cytotoxicity against mock-infected MDBK cells assessed as reduction in cell viability after 96 hrs by MTT assay
Format: cell-based, Bos taurus
Conditions: cattle
Summary of the method: (§1)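 Cytotoxicity run in parallel with the antiviral assays. MDBK seeded at 6 × 10^5 and BHK at 1 × 10^6 cells/mL in maintenance medium with or without serial compound dilutions. Incubated 48–96 h at 37 °C, 5% CO2, then viability read by MTT. CC50 is the concentration reducing mock-infected cell viability by 50%.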

Structure (SMILES)	CC50 at 96 h [µM]
O=[N+]([O-])c1ccc(/N=N\C2=C3CCCCN3CCC2)cc1	> 100
CN1C=C(/N=N/c2cccc3ccccc23)CCC1	> 100
Clc1ccc(/N=N\C2=C3CCCN3CCC2)cc1	30
C(=C\N1CCOCC1)/N=N/c1ccccc1	28
CN1CCC/C1=C\N=N\c1c(F)c(F)c(F)c(F)c1F	> 100
CN1C=C(/N=N/c2ccc([N+](=O)[O-])cc2)CCC1	62
CN1C=C(/N=N/c2ccccc2)CCC1	> 100
FC(F)(F)c1cc(/N=N/C2=CN(Cc3ccccc3)CCC2)ccc1Cl	28

System: Vesicular stomatitis virus
Assay: Antiviral activity against VSV infected in Vero76 cells assessed as reduction in virus plaque formation after 4 days by MTT assay
Format: functional, organism-based
Conditions: Vero 76

Structure (SMILES)	Activity
O=[N+]([O-])c1ccc(/N=N\C2=C3CCCCN3CCC2)cc1	inactive
CN1C=C(/N=N/c2cccc3ccccc23)CCC1	inactive
Clc1ccc(/N=N\C2=C3CCCN3CCC2)cc1	inactive
C(=C\N1CCOCC1)/N=N/c1ccccc1	inactive
CN1CCC/C1=C\N=N\c1c(F)c(F)c(F)c(F)c1F	inactive
CN1C=C(/N=N/c2ccc([N+](=O)[O-])cc2)CCC1	inactive
CN1C=C(/N=N/c2ccccc2)CCC1	inactive
FC(F)(F)c1cc(/N=N/C2=CN(Cc3ccccc3)CCC2)ccc1Cl	inactive

System: Bovine viral diarrhea virus 1
Assay: Antiviral activity against BVDV infected in MDBK cells assessed as protection against virus-induced cytopathogenicity after 4 days by MTT assay
Format: functional, organism-based
Conditions: Bovine viral diarrhea virus isolates and strains, 96 h
Summary of the method: (§2)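 MDBK (BVDV) or BHK-21 (YFV) cells were seeded at 3 × 10^4 or 5 × 10^4 cells/well respectively and grown overnight to confluent monolayers at 37 °C in 5% CO2. Monolayers were infected at m.o.i. 0.01 in serum-free medium. After 1 h, MEM Earle's with 1% FCS was added, with or without serial compound dilutions. After 3–4 days at 37 °C, viability was read by MTT. EC50 was taken as 50% protection from virus-induced cytopathogenicity.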

Structure (SMILES)	EC50 [µM]
O=[N+]([O-])c1ccc(/N=N\C2=C3CCCCN3CCC2)cc1	86
CN1C=C(/N=N/c2cccc3ccccc23)CCC1	5
Clc1ccc(/N=N\C2=C3CCCN3CCC2)cc1	> 30
C(=C\N1CCOCC1)/N=N/c1ccccc1	> 28
CN1CCC/C1=C\N=N\c1c(F)c(F)c(F)c(F)c1F	> 100
CN1C=C(/N=N/c2ccc([N+](=O)[O-])cc2)CCC1	11
CN1C=C(/N=N/c2ccccc2)CCC1	> 100
FC(F)(F)c1cc(/N=N/C2=CN(Cc3ccccc3)CCC2)ccc1Cl	≥ 28

System: not listed separately
Assay: Cytotoxicity against mock-infected human MT4 cells assessed as reduction in cell viability after 96 hrs by MTT assay
Format: cell-based
Conditions: not given
Summary of the method: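 Exponentially growing MT-4 cells seeded at 1 × 10^5 cells/mL in RPMI-1640 with 10% FCS, penicillin and streptomycin, with or without serial compound dilutions. Incubated at 37 °C, 5% CO2; viability read by MTT after 96 h. CC50 is the concentration reducing mock-infected cell viability by 50%.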

Structure (SMILES)	CC50 at 96 h [µM]
O=[N+]([O-])c1ccc(/N=N\C2=C3CCCCN3CCC2)cc1	91
CN1C=C(/N=N/c2cccc3ccccc23)CCC1	> 100
Clc1ccc(/N=N\C2=C3CCCN3CCC2)cc1	> 100
C(=C\N1CCOCC1)/N=N/c1ccccc1	7
CN1CCC/C1=C\N=N\c1c(F)c(F)c(F)c(F)c1F	8
CN1C=C(/N=N/c2ccc([N+](=O)[O-])cc2)CCC1	> 100
CN1C=C(/N=N/c2ccccc2)CCC1	> 100
FC(F)(F)c1cc(/N=N/C2=CN(Cc3ccccc3)CCC2)ccc1Cl	43

System: not listed separately
Assay: Cytotoxicity against mock-infected BHK cells assessed as reduction in cell viability after 96 hrs by MTT assay
Format: cell-based, Mesocricetus auratus
Conditions: hamster
Summary of the method: as §1

Structure (SMILES)	CC50 at 96 h [µM]
O=[N+]([O-])c1ccc(/N=N\C2=C3CCCCN3CCC2)cc1	> 100
CN1C=C(/N=N/c2cccc3ccccc23)CCC1	> 100
Clc1ccc(/N=N\C2=C3CCCN3CCC2)cc1	34
C(=C\N1CCOCC1)/N=N/c1ccccc1	> 100
CN1CCC/C1=C\N=N\c1c(F)c(F)c(F)c(F)c1F	> 100
CN1C=C(/N=N/c2ccc([N+](=O)[O-])cc2)CCC1	> 100
CN1C=C(/N=N/c2ccccc2)CCC1	> 100
FC(F)(F)c1cc(/N=N/C2=CN(Cc3ccccc3)CCC2)ccc1Cl	32

System: not listed separately
Assay: Cytotoxicity against mock-infected african green monkey Vero76 cells assessed as reduction in cell viability after 96 hrs by MTT assay
Format: cell-based, Vero
Conditions: chlorocebus sabaeus

Structure (SMILES)	CC50 at 96 h [µM]
O=[N+]([O-])c1ccc(/N=N\C2=C3CCCCN3CCC2)cc1	100
CN1C=C(/N=N/c2cccc3ccccc23)CCC1	≥ 100
Clc1ccc(/N=N\C2=C3CCCN3CCC2)cc1	75
C(=C\N1CCOCC1)/N=N/c1ccccc1	30
CN1CCC/C1=C\N=N\c1c(F)c(F)c(F)c(F)c1F	> 100
CN1C=C(/N=N/c2ccc([N+](=O)[O-])cc2)CCC1	> 100
CN1C=C(/N=N/c2ccccc2)CCC1	≥ 100
FC(F)(F)c1cc(/N=N/C2=CN(Cc3ccccc3)CCC2)ccc1Cl	48

System: Yellow fever virus
Assay: Antiviral activity against YFV infected in BHK21 cells assessed as protection against virus-induced cytopathogenicity after 4 days by MTT assay
Format: functional, organism-based
Conditions: BHK-21, 96 h
Summary of the method: as §2

Structure (SMILES)	EC50 [µM]
O=[N+]([O-])c1ccc(/N=N\C2=C3CCCCN3CCC2)cc1	≥ 100
CN1C=C(/N=N/c2cccc3ccccc23)CCC1	> 100
Clc1ccc(/N=N\C2=C3CCCN3CCC2)cc1	> 34
C(=C\N1CCOCC1)/N=N/c1ccccc1	> 100
CN1CCC/C1=C\N=N\c1c(F)c(F)c(F)c(F)c1F	> 100
CN1C=C(/N=N/c2ccc([N+](=O)[O-])cc2)CCC1	> 100
CN1C=C(/N=N/c2ccccc2)CCC1	> 100
FC(F)(F)c1cc(/N=N/C2=CN(Cc3ccccc3)CCC2)ccc1Cl	22

System: Respiratory syncytial virus
Assay: Antiviral activity against RSV infected in Vero76 cells assessed as reduction in virus plaque formation after 4 days by MTT assay
Format: functional, organism-based
Conditions: human respiratory syncytial virus, Vero 76, 96 h

Structure (SMILES)	EC50 [µM]
O=[N+]([O-])c1ccc(/N=N\C2=C3CCCCN3CCC2)cc1	> 100
CN1C=C(/N=N/c2cccc3ccccc23)CCC1	> 100
Clc1ccc(/N=N\C2=C3CCCN3CCC2)cc1	> 75
C(=C\N1CCOCC1)/N=N/c1ccccc1	15
CN1CCC/C1=C\N=N\c1c(F)c(F)c(F)c(F)c1F	75
CN1C=C(/N=N/c2ccc([N+](=O)[O-])cc2)CCC1	> 100
CN1C=C(/N=N/c2ccccc2)CCC1	75
FC(F)(F)c1cc(/N=N/C2=CN(Cc3ccccc3)CCC2)ccc1Cl	> 48

System: Poliovirus 1
Assay: Antiviral activity against Sb1 virus infected in Vero76 cells assessed as reduction in virus plaque formation after 4 days by MTT assay
Format: functional, organism-based
Conditions: Enterovirus C, Sabin, Vero 76, 96 h

Structure (SMILES)	EC50 [µM]
O=[N+]([O-])c1ccc(/N=N\C2=C3CCCCN3CCC2)cc1	> 100
CN1C=C(/N=N/c2cccc3ccccc23)CCC1	> 100
Clc1ccc(/N=N\C2=C3CCCN3CCC2)cc1	20
C(=C\N1CCOCC1)/N=N/c1ccccc1	> 30
CN1CCC/C1=C\N=N\c1c(F)c(F)c(F)c(F)c1F	> 100
CN1C=C(/N=N/c2ccc([N+](=O)[O-])cc2)CCC1	> 100
CN1C=C(/N=N/c2ccccc2)CCC1	> 100
FC(F)(F)c1cc(/N=N/C2=CN(Cc3ccccc3)CCC2)ccc1Cl	> 48

System: Vaccinia virus
Assay: Antiviral activity against VV infected in Vero76 cells assessed as reduction in virus plaque formation after 4 days by MTT assay
Format: functional, organism-based
Conditions: Orthopoxvirus vaccinia; Vero 76

Structure (SMILES)	Activity
O=[N+]([O-])c1ccc(/N=N\C2=C3CCCCN3CCC2)cc1	inactive
CN1C=C(/N=N/c2cccc3ccccc23)CCC1	inactive
Clc1ccc(/N=N\C2=C3CCCN3CCC2)cc1	inactive
C(=C\N1CCOCC1)/N=N/c1ccccc1	inactive
CN1CCC/C1=C\N=N\c1c(F)c(F)c(F)c(F)c1F	inactive
CN1C=C(/N=N/c2ccc([N+](=O)[O-])cc2)CCC1	inactive
CN1C=C(/N=N/c2ccccc2)CCC1	inactive
FC(F)(F)c1cc(/N=N/C2=CN(Cc3ccccc3)CCC2)ccc1Cl	inactive

From ChEMBL document CHEMBL1144182, “Antimicrobial and cytotoxic arylazoenamines. Part III: antiviral activity of selected classes of arylazoenamines” (Bioorg Med Chem, 2008)
